Series [1] in a line: The total clearance time in rat was determined. In kind it is ADME, organism-based. The settings on record: in vivo, read-out: CLtotal. The gist of the method: (§1)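 Given to rat, dog and cynomolgus monkey as a solution in poly(ethylene glycol) 400/ethanol (90:10 v/v), by intravenous and oral (po) dosing. The iv/po dose pairs in mg/kg were 5/5 or 1/5 in rat and 2/10 or 0.67/3.4 in dog and monkey. Plasma sampling gave Fpo (%), oral Cmax (µM), CLtot (mL/min/kg) and Vss (L/kg).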

Series [2] in a line: Oral bioavailability after paroral administration of 3.4(mg/kg) polyethelene glycol in dog was determined. Type of series: ADME, organism-based, Canis lupus familiaris. The settings on record: in vivo. Put shortly: (§2)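 Oral dosing as a solution in PEG 400/ethanol (90:10 v/v). Separate iv arms were used for comparison: rat 1 mg/kg iv vs 5 mg/kg po, dog and cynomolgus monkey 0.67 mg/kg iv vs 3.4 mg/kg po. Oral bioavailability (Fpo, %) was derived from plasma exposure after oral relative to intravenous dosing.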

Series [3] is described as follows: The maximum plasma concentration of compound after paroral administration of 3.4(mg/kg) polyethelene glycol in monkey was determined. In kind it is ADME, organism-based. Also noted: dose 3.4 mg/kg, route oral. To be noted: simiiformes, po. Put shortly: as §1
The nature of series [4]: Oral bioavailability after paroral administration of 3.4(mg/kg) polyethelene glycol in monkey was determined. Type of series: ADME, organism-based. To be noted: primates, in vivo. Put shortly:
as §2

The nature of series [5]: Oral bioavailability after paroral administration of 5(mg/kg) polyethelene glycol in rat was determined. Type of series: ADME, organism-based. To be noted: in vivo. Put shortly: as §2
The nature of series [6]: The volume of distribution of compound was determined in dog. Type of series: ADME, organism-based, Canis lupus familiaris. The settings on record: in vivo, read-out: Vss. The gist of the method: as §1
In series [7] the test system is Human immunodeficiency virus 1. Description: Inhibitory activity of compound against JRFL (M) Macrophage tropic virus that utilizes the CCR5 was determined. Type of series: functional, organism-based. To be noted: Human immunodeficiency virus 1, CCR5.
Series [8] in a line: The volume of distribution of compound against rat was determined. In kind it is ADME, organism-based. To be noted: in vivo, read-out: Vss. The gist of the method: as §1
Series [9] deals with Human immunodeficiency virus 1. The experiment in a line: Inhibitory activity of compound against SF-162 (M) Macrophage tropic virus that utilizes the CCR5 was determined. Type of series: functional, organism-based, sf-162 macrophage tropic virus. The settings on record: Human immunodeficiency virus 1, CCR5.
The nature of series [10]: Cytotoxicity activity of compound in MT-2 cells against LAI (T) tropic virus that utilizes the CXCR-4 co-receptor virus was determined. In kind it is functional. To be noted: MT2. Put shortly: (§3)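 CC50 in µM, measured as cytotoxicity toward the host cells used for the antiviral assays, either MT-2 or PM1 cells.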
For series [11], the system named is Human immunodeficiency virus 1. Description: Cytotoxicity activity of compound in PM1 cells against BAl (M) Macrophage tropic virus that utilizes the CCR5 virus was determined. Type of series: functional. To be noted: Human immunodeficiency virus 1, PM1. The gist of the method: as §3
The nature of series [12]: The maximum plasma concentration of compound after paroral administration of 5(mg/kg) polyethelene glycol in rat was determined. Type of series: ADME, organism-based. Further details: dose 5 mg/kg, route oral. The settings on record: po. The gist of the method:
as §1

Series [13] in a line: Inhibitory activity of compound against LAI (T) tropic virus that utilizes the CXCR-4 co-receptor was determined. In kind it is functional.
Series [14] concerns Human immunodeficiency virus 1. The experiment in a line: Cytotoxicity activity of compound in MT-2 cells against TLAV (dual) virus that utilizes both CXR4 and CCR5 co-receptor virus was determined. In kind it is functional. The settings on record: Human immunodeficiency virus 1, TLAV, MT2. The gist of the method:
as §3

The nature of series [15]: The volume of distribution of compound was determined in monkey. Type of series: ADME, organism-based. The settings on record: simiiformes, in vivo; read-out: Vss. Put shortly: as §1
Series [16] in a line: Inhibitory activity of compound against NL4-3 (T) tropic virus that utilizes the CXCR-4 co-receptor was determined. Type of series: functional, nl4-3 tropic virus.
In series [17] the test system is Human immunodeficiency virus 1. The experiment in a line: Inhibitory activity of compound against BAl (M) Macrophage tropic virus that utilizes the CCR5 co-receptor was determined. In kind it is functional, organism-based. To be noted: Human immunodeficiency virus 1, CCR5.
In series [18] the test system is Human immunodeficiency virus 1. The experiment in a line: Inhibitory activity of compound against SF-2 (T) tropic virus that utilizes the CXCR-4 co-receptor was determined. In kind it is functional, organism-based, sf-2 tropic virus.
Series [19] deals with Human immunodeficiency virus 1. The experiment in a line: Inhibitory activity of compound against TLAV (dual) virus that utilizes both CXR4 and CCR5 co-receptor virus was determined. In kind it is functional, organism-based. The settings on record: Human immunodeficiency virus 1, TLAV.
A short description of series [20]: The total clearance time in dog was determined. The settings on record: in vivo, read-out: CLtotal. In kind it is ADME, organism-based, Canis lupus familiaris. The gist of the method: as §1
Series [21] in a line: The total clearance time in monkey was determined. The settings on record: simiiformes, in vivo; read-out: CLtotal. In kind it is ADME, organism-based. The gist of the method:
as §1

A short description of series [22]: The maximum plasma concentration of compound after paroral administration of 3.4(mg/kg) polyethelene glycol in dog was determined. In kind it is ADME, organism-based, Canis lupus familiaris. Further details: dose 3.4 mg/kg, route oral. The settings on record: po. Put shortly: as §1
The test system of series [23] is Human immunodeficiency virus 1. The experiment in a line: Inhibitory activity of compound in MT-2 cells against JRFL (M) Macrophage tropic virus that utilizes the CCR5 was determined. In kind it is functional, organism-based.
The nature of series [24]: The maximum plasma concentration of compound after paroral administration of 10 (mg/kg) polyethelene glycol in dog was determined. Type of series: ADME, organism-based, Canis lupus familiaris. Further details: dose 10 mg/kg, route oral. To be noted: po. The gist of the method: as §1
Series [25] can be described thus: Oral bioavailability after paroral administration of 10 (mg/kg) polyethelene glycol in monkey was determined. In kind it is ADME, organism-based. The settings on record: primates, in vivo. The gist of the method:
as §1

Series [26] in a line: Oral bioavailability after peroral administration of 5(mg/kg) polyethelene glycol in rat was determined. In kind it is ADME, organism-based. To be noted: in vivo. Put shortly: as §1
The test system of series [27] is Human immunodeficiency virus 1. Description: Cytotoxicity activity of compound against TLAV (dual) virus that utilizes both CXR4 and CCR5 co-receptor virus was determined. The settings on record: Human immunodeficiency virus 1, TLAV. In kind it is functional. The gist of the method: as §3
Series [28] concerns Human immunodeficiency virus 1. The experiment in a line: Cytotoxicity activity of compound against BAl (M) Macrophage tropic virus that utilizes the CCR5 virus was determined. In kind it is functional. To be noted: Human immunodeficiency virus 1, CCR5. Put shortly: as §3
A short description of series [29]: The volume of distribution of compound a was determined in dog. Type of series: ADME, organism-based, Canis lupus familiaris. To be noted: in vivo, read-out: Vss. The gist of the method: as §1
Series [30] can be described thus: The maximum plasma concentration of compound after paroral administration of 10 (mg/kg) polyethelene glycol in monkey was determined. In kind it is ADME, organism-based. Also noted: dose 10 mg/kg, route oral. The settings on record: simiiformes, po. Put shortly:
as §1

The nature of series [31]: The volume of distribution of compound was determined in rat. In kind it is ADME, organism-based. The settings on record: in vivo, read-out: Vss. The gist of the method:
as §1

A short description of series [32]: Oral bioavailability after paroral administration of 10 (mg/kg) polyethelene glycol in dog was determined. In kind it is ADME, organism-based, Canis lupus familiaris. To be noted: in vivo. Put shortly:
as §1

Series [33] in a line: The maximum plasma concentration of compound after peroral administration of 5(mg/kg) polyethelene glycol in rat was determined. Also noted: dose 5 mg/kg, route oral. To be noted: po. In kind it is ADME, organism-based. The gist of the method:
as §1

pEC50: −log10 of the molar value.

As to `COc1ccnc2[nH]cc(C(=O)C(=O)N3CCN(C(=O)c4ccccc4)C[C@H]3C)c12`, the clearance in series [1] worked out at 32 mL/min/kg; in series [20] it was 5.2 mL/min/kg; in series [21], 10 mL/min/kg. Also, the bioavailability in [2] stood at 77%; in series [4], 24%; in [5], 19%. Moreover, the Cmax is 0.51 µM in [3], 0.22 µM in [12] and 7.4 µM in [22]. In addition, the values for the Vd in series [6], in series [8] and in series [15] were 0.47 L/kg, 0.56 L/kg and 0.39 L/kg, respectively. Further, the pEC50 is 8.83 in series [7]; 8.46 in series [9]; 8.57 in series [13]; 8.53 in [16]; 7.81 in [17]; 7.58 in series [18]. The compound also had a pEC50 in series [19] of 9.07. In addition, the 50% cytotoxic concentration (CC50) in [10], in series [11] and in [14] was greater than 300000 nM in each case.
For the compound `O=C(C(=O)N1CCN(C(=O)c2ccccc2)CC1)c1c[nH]c2ccccc12`, the pEC50 in [9] is 6.64; in series [13], 7.07; in series [16], 5.29; in series [17] it was 4.54; in [18], 5.99; in [19], 6.83. The CC50 in series [10] was 145000 nM; in [11], greater than 200000 nM; in [14] it was 145000 nM.
With `O=C(C(=O)N1CCN(C(=O)c2ccccc2)CC1)c1c[nH]c2cccc(F)c12`, the clearance turned out to be 48 mL/min/kg in [1], 2.4 mL/min/kg in series [20] and 3.1 mL/min/kg in series [21]. Moreover, the pEC50 in series [23] was 8.62; in series [13], 8.53; in series [16], 7.51; in series [17] it was 7.74; in [18], 7.20; in series [19], 7.87. Further, the Cmax was determined as 18 µM in series [24], 34 µM in series [30] and 0.15 µM in series [33]. In addition, the bioavailability in [25] came out at 100%; in series [26] it was 9.4%; in series [32] it was 100%. The CC50 in series [27] stood at 146000 nM; in [28], 52500 nM; in [10] it was 146000 nM. For the same compound, the values for the Vd in [29], in [31] and in [15] were 1.8 L/kg, 0.99 L/kg and 0.24 L/kg, respectively.

For the origin of these results see ChEMBL document CHEMBL1145109, “Discovery of 4-benzoyl-1-[(4-methoxy-1H- pyrrolo[2,3-b]pyridin-3-yl)oxoacetyl]-2- (R)-methylpiperazine (BMS-378806): a novel HIV-1 attachment inhibitor that interferes with CD4-gp120 interactions” (J Med Chem, 2003).
